For test [1], the target named is T1, Serine/threonine-protein kinase TAO2 (Homo sapiens) (UniProt Q9UL54).
T1 sequence (whole entry): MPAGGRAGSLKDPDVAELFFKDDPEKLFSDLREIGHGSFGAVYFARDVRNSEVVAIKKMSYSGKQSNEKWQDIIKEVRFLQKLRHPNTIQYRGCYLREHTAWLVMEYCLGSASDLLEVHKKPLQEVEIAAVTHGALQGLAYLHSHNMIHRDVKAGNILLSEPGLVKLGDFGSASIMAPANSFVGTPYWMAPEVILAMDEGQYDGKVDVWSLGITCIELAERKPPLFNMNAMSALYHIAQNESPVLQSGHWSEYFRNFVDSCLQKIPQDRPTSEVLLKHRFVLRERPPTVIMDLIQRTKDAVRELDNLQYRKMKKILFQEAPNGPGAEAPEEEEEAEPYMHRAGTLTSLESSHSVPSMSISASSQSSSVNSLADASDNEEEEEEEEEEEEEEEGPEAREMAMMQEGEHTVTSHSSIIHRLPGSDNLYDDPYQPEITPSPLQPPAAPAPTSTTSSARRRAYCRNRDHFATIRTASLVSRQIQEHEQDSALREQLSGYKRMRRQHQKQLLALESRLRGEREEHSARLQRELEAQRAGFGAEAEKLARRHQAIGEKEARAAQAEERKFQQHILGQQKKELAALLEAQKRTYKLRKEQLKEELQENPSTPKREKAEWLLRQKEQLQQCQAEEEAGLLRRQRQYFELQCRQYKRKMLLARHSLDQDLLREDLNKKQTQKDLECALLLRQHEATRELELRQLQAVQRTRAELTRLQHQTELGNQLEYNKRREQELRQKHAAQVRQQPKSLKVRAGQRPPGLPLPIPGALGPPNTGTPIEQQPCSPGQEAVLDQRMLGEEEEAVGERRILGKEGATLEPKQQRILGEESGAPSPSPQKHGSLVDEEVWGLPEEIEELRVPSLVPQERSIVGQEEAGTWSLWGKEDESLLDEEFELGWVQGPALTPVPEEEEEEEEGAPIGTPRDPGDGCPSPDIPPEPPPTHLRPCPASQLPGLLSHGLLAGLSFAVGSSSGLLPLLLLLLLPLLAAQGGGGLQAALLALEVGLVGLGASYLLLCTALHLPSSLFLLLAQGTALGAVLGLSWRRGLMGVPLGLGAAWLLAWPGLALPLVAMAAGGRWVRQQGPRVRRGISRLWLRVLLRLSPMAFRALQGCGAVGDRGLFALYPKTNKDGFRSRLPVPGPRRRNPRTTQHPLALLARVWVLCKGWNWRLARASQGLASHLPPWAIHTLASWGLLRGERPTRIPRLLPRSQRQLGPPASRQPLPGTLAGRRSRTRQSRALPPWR
Briefly: Inhibition of TAOK2 in human U2OS cells assessed as inhibition of cellular autophagy measured as P62 accumulation at 50 uM after 24 hrs by western blot analysis. The class given is cell-based. The essentials:
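GFP–LC3-expressing U2OS cells were treated for 24 h with compound at 50 µM or with DMSO alone. p62 (SQSTM1) abundance was then assessed by Western blotting as a readout of autophagic degradation.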

Test [2] addresses T1, Serine/threonine-protein kinase TAO2 (Homo sapiens). Briefly: Inhibition of human TAO2. As to conditions: concentration not given here.
Test [3] shares this target. Briefly: Inhibition of TAOK2 in human U2OS cells assessed as inhibition of cellular autophagy measured as GFP-LC3 accumulation at 50 uM after 24 hrs by flow cytometric analysis. The class given is cell-based. The essentials: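 U2OS cells stably expressing GFP–LC3 were exposed to compound at 50 µM in the medium for 24 h. GFP fluorescence was read by flow cytometry. The median value from 20,000 cells per condition was normalized to DMSO vehicle within each experiment. Data are mean + SD of >2 independent experiments, compared with vehicle by unpaired t test.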

The target in test [4] is Glycogen synthase kinase-3 beta (Homo sapiens) (UniProt P49841). Briefly: Inhibition of human GSK3beta. Conditions: concentration not given here.
For test [5], the target named is Cyclin-dependent kinase 1 (Homo sapiens) (UniProt P06493). Nature of the test: Inhibition of human CDK1. As to conditions: concentration not given here.
For test [6], the target named is RAF proto-oncogene serine/threonine-protein kinase (Homo sapiens) (UniProt P04049). Nature of the test: Inhibition of human RAF-1. Conditions: concentration not given here.
Test [7] addresses T2, Serine/threonine-protein kinase TAO2 (Rattus norvegicus, UniProt Q9JLS3).
T2 sequence (Q9JLS3 whole entry): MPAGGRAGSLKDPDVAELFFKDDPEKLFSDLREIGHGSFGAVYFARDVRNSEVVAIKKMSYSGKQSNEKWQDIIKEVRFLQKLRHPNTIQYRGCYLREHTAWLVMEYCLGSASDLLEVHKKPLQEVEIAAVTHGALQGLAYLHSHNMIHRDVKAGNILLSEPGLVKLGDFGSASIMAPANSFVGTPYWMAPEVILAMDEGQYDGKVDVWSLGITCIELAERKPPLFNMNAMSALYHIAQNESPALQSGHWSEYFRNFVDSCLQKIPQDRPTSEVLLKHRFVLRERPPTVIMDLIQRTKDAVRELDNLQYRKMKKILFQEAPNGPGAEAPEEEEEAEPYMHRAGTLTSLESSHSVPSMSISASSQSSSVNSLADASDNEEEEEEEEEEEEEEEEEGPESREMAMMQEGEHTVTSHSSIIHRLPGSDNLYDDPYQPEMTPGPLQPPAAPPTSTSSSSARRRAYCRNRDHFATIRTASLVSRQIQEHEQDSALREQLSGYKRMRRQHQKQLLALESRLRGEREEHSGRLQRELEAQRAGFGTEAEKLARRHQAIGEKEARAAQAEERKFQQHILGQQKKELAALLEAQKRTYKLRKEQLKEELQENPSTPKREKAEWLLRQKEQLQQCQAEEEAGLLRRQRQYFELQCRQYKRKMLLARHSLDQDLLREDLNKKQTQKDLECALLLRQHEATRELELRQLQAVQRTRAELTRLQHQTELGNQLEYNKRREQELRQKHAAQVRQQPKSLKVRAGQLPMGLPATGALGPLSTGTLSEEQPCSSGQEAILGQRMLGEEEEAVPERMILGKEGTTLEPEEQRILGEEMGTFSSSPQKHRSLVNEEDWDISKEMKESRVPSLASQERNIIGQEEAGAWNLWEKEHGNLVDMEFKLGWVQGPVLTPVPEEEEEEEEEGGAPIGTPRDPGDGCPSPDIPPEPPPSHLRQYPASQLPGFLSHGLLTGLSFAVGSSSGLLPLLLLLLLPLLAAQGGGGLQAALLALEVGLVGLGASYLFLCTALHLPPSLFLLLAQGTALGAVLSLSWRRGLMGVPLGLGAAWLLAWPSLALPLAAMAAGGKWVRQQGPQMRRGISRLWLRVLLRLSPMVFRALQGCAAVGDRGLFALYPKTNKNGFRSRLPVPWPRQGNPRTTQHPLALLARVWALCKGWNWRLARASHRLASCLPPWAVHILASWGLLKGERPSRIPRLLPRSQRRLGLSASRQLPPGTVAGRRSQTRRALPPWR
Briefly: Inhibition of rat TAOK2 (1 to 320 residues) expressed in Baculovirus/insect cell expression system using MBP as substrate measured after 10 mins in presence of [32P]ATP by radiometric assay.

The source made the active and inactive calls. The calls are words filed in the database; no cut-off is given here.

Chain of Glycogen synthase kinase-3 beta (Homo sapiens) (P49841 whole entry, looked up): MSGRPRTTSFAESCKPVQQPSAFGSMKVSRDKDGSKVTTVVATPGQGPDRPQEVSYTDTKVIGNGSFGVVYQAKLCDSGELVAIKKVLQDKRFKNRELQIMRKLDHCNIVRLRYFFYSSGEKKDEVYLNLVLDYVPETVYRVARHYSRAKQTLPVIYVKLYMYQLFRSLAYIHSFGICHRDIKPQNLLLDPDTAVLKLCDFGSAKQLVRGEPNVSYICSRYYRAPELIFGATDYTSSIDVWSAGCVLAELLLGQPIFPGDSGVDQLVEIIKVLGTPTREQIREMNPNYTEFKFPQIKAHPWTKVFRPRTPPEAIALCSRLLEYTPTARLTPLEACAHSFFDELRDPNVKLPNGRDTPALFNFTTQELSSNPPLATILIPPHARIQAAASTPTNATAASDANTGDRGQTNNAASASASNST
Chain of Cyclin-dependent kinase 1 (Homo sapiens) (P06493 whole entry, looked up): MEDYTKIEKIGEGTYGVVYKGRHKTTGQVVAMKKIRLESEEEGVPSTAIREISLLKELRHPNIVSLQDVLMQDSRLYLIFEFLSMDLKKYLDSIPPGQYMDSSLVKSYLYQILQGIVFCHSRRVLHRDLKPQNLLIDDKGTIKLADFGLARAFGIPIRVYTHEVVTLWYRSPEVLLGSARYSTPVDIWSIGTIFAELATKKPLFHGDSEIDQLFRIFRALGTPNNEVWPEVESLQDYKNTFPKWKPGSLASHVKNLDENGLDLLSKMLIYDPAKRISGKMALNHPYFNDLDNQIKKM
Chain of RAF proto-oncogene serine/threonine-protein kinase (Homo sapiens) (P04049 whole entry): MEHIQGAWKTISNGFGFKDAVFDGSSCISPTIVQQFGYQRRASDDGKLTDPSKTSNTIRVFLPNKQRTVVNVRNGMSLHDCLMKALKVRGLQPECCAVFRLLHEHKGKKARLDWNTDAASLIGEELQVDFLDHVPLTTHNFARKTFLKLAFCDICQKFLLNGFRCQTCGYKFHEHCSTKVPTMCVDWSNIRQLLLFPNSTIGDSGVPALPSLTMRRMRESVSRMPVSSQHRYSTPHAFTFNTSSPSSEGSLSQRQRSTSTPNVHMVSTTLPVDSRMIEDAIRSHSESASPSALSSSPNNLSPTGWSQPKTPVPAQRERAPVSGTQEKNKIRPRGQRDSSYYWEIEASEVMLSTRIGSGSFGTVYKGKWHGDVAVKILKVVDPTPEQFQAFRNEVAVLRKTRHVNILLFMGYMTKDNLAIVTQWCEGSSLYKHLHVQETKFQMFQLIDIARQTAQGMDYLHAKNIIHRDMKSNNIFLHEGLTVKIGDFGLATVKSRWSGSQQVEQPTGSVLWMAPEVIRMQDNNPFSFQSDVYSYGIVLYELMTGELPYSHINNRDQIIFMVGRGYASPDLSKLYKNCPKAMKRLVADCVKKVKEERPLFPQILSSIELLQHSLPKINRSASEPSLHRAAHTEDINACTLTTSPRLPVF

In the case of `CS(=O)(=O)c1ccc2nc(NC(=O)CCCOc3ccc(Cl)cc3)sc2c1`, the inhibition entry in test [1] and in test [3] was “Active” in each case. For the same compound, the inhibition in test [2] is more than 50%.
For `O=C(O)c1cc(-c2ccc(-c3ccccc3[N+](=O)[O-])o2)nc2ccc3ccccc3c12`, in test [3], the inhibition entry is “Active”.
Turning to `CCOCCCn1c(=S)[nH]c2cc(C(=O)NCC3COc4ccccc4O3)ccc2c1=O` (centres undefined), the inhibition entry in test [1] and in test [3] was “Active” in each case. The same compound registered an inhibition in test [2] of more than 50%.
For `Cc1ccc(NCCCC(=O)N/N=C/c2cc(Br)cc(Br)c2O)cc1`, the inhibition entry in test [3] is “Active”.
The same measure, in the same setting: to `c1cc2[nH]c3c(c2c2nonc12)CCCC3` belongs “Active”; to `Cc1ccc(C(=O)CSc2nnc(-c3ccncc3)[nH]2)c(C)c1`, “Active”.
As for `O=C(NCC1COc2ccccc2O1)c1ccc(NC(=O)c2ccco2)cc1` (centres undefined), the inhibition entry in test [1] and in test [3] was “Active” each time.
`CCC(=O)Nc1nc(C)c(-c2csc(Nc3cc(OC)ccc3OC)n2)s1`: in test [1], the inhibition entry was “inactive”. For the same compound, the inhibition in test [4], in test [5], in test [6] and in test [2] was more than 50% throughout. In test [7], the IC50 was 300 nM. In addition, in test [3], the inhibition result is “Active”.

Source of the values: ChEMBL document CHEMBL4477233, “Discovery of novel TAOK2 inhibitor scaffolds from high-throughput screening” (Bioorg Med Chem Lett, 2016).
